Paper PMC7199890 (European journal of medicinal chemistry, 2019)
pKi: −log10 of the molar value. Where “and” joins values, the source holds several entries; their conditions need not be identical. Equal entries are not always repeated. Structures can show the parent of a compound that is named as a salt.

Columns and labels:
Assay in all cases: Radioligand binding
hA2AAR = hA2AAR (Homo sapiens, UniProt P29274); conditions: for hA1/hA2A: selectivity ratio of Ki values
hA3AR = molecular target: T1, hA3AR (Homo sapiens, UniProt P0DMS8); conditions: for hA1/hA3 / hA2A/hA3: selectivity ratio of Ki values
T1 sequence (P0DMS8 1-318): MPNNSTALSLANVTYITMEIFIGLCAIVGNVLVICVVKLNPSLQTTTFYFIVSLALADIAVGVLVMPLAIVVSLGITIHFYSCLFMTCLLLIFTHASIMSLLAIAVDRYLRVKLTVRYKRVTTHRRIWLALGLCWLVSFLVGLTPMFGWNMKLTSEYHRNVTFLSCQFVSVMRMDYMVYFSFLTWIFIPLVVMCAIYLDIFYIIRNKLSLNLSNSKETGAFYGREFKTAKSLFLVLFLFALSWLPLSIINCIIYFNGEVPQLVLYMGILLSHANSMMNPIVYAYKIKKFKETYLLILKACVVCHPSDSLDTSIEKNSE
Procedure, shortened: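 Displacement of [125I]AB-MECA binding on membranes from CHO cells expressing recombinant hA3AR. […] ADA (3 units/mL) was present during membrane preparation, a 30 min 30 °C preincubation and radioligand incubation. DMSO was ≤2% final. At least six competitor concentrations spanning 3 log units were used. Incubations ended by GF/B filtration and three rinses.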

hA1AR = molecular target: T2, hA1AR (Homo sapiens, UniProt P30542); conditions: read-out: hA1 % of inhibition
T2 sequence (P30542 1-326): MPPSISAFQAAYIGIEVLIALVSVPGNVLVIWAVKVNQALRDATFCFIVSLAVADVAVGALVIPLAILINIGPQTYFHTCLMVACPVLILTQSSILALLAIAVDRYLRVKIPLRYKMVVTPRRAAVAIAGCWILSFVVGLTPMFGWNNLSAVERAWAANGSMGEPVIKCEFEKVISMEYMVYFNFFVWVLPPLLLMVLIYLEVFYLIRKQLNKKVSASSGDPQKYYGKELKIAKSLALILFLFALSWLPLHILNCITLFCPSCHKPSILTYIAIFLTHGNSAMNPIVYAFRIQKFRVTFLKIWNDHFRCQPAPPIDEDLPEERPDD
Procedure, shortened: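 Membranes came from CHO cells expressing recombinant hA1AR, labelled with [3H]R-PIA. ADA (3 units/mL) was present during membrane preparation, a 30 min 30 °C preincubation and radioligand incubation. Test compound was dissolved in DMSO and diluted in buffer, DMSO ≤2% final. Incubations ended by GF/B filtration and three buffer rinses. The read-out is % inhibition of specific binding at a single concentration.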

Sequence of hA2AAR (P29274 whole entry): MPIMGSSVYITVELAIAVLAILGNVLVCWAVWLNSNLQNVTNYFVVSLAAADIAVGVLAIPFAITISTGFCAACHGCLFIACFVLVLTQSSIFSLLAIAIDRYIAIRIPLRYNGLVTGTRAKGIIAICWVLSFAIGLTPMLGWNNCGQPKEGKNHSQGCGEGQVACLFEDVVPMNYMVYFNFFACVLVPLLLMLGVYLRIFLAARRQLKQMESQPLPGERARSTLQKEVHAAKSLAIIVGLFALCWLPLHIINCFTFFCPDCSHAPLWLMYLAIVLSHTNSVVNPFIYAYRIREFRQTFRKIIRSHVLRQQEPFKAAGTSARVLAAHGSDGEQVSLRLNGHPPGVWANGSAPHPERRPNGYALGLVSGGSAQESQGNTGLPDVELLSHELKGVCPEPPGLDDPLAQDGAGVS

Row | Compound | hA1/hA2A (hA2AAR) | hA1/hA3 (hA3AR) | hA2A/hA3 (hA3AR) | inhibition at 10 µM (hA1AR) [%] | pKi (hA2AAR) | pKi (hA3AR)
1 | Cn1cc2c(nc(NC(=O)Nc3ccc(CC(=O)O)cc3)n3nc(-c4ccco4)nc23)n1 [Compound 3, 2-(4-(3-(2-(furan-2-yl)-8-methyl-8H-pyrazolo [4,3-e] [1,2,4]triazolo[1,5-c]pyrimidin-5-yl)ureido)phenyl)acetic acid] | >10 | – | – | – | – | –
2 | Cn1cc2c(nc(NC(=O)Nc3ccc(CC(=O)NCCCNC(=O)OC(C)(C)C)cc3)n3nc(-c4ccco4)nc23)n1 [Compound 4, tert-Butyl (3-(2-(4-(3-(2-(furan-2-yl)-8-methyl-8H-pyrazolo [4,3-e][1,2,4]triazolo[1,5-c]pyrimidin-5-yl)ureido)phenyl)acetamido)propyl)carbamate] | >66 | >3636 | 54.5 | – | – | –
3 | Cn1cc2c(nc(NC(=O)Nc3ccc(CC(=O)NCCCCNC(=O)OC(C)(C)C)cc3)n3nc(-c4ccco4)nc23)n1 [Compound 5, tert-Butyl (4-(2-(4-(3-(2-(furan-2-yl)-8-methyl-8H-pyrazolo [4,3-e][1,2,4]triazolo[1,5-c]pyrimidin-5-yl)ureido)phenyl)acetamido)butyl)carbamate] | >33 | >2890 | 88 | – | – | –
4 | Cn1cc2c(nc(NC(=O)Nc3ccc(CC(=O)NCCCCCNC(=O)OC(C)(C)C)cc3)n3nc(-c4ccco4)nc23)n1 [Compound 6, tert-Butyl (5-(2-(4-(3-(2-(furan-2-yl)-8-methyl-8H-pyrazolo [4,3-e][1,2,4]triazolo[1,5-c]pyrimidin-5-yl)ureido)phenyl)acetamido)pentyl)carbamate] | >26.5 | >2237 | 84.1 | – | – | –
5 | Cn1cc2c(nc(NC(=O)Nc3ccc(CC(=O)NCCOCCOCCN)cc3)n3nc(-c4ccco4)nc23)n1.O=C(O)C(F)(F)F [Compound 12, 2-(2-(2-(2-(4-(3-(2-(furan-2-yl)-8-methyl-8H-pyrazolo[4,3-e][1,2,4]triazolo[1,5-c]pyrimidin-5-yl)ureido)phenyl)acetamido)ethoxy)ethoxy)ethanamine trifluoroacetate salt] | >37.4 | >520 | 14 | – | – | –
6 | Cn1cc2c(nc(NC(=O)Nc3ccc(CC(=O)NCCCOCCOCCOCCCN)cc3)n3nc(-c4ccco4)nc23)n1.O=C(O)C(F)(F)F [Compound 13, N-(3-(2-(2-(3-aminopropoxy)ethoxy)ethoxy)propyl)-2-(4-(3-(2-(furan-2-yl)-8-methyl-8H-pyrazolo[4,3-e][1,2,4]triazolo[1,5-c]pyrimidin-5-yl)ureido)phenyl)acetamide trifluoroacetate salt] | >30 | >970 | 30.3 | – | – | –
7 | Cn1cc2c(nc(NC(=O)Nc3ccc(CC(=O)NCCCNC(=S)Nc4ccc(-c5c6ccc(=O)cc-6oc6cc(O)ccc56)c(C(=O)O)c4)cc3)n3nc(-c4ccco4)nc23)n1 [Compound 14, 5-(3-(3-(2-(4-(3-(2-(furan-2-yl)-8-methyl-8H-pyrazolo[4,3-e][1,2,4]triazolo[1,5-c]pyrimidin-5-yl)ureido)phenyl)acetamido)propyl)thioureido)-2-(6-hydroxy-3-oxo-3H-xanthen-9-yl)benzoate] | >96 | >96 | 1 | 27 | – | –
8 | Cn1cc2c(nc(NC(=O)Nc3ccc(CC(=O)NCCCCCNC(=S)Nc4ccc(-c5c6ccc(=O)cc-6oc6cc(O)ccc56)c(C(=O)O)c4)cc3)n3nc(-c4ccco4)nc23)n1 [Compound 16, 5-(3-(5-(2-(4-(3-(2-(furan-2-yl)-8-methyl-8H-pyrazolo[4,3-e][1,2,4]triazolo[1,5-c]pyrimidin-5-yl)ureido)phenyl)acetamido)pentyl)thioureido)-2-(6-hydroxy-3-oxo-3H-xanthen-9-yl)benzoate] | >94 | >103 | 1.1 | 21 | – | –
9 | Cn1cc2c(nc(NC(=O)Nc3ccc(CC(=O)NCCOCCOCCNC(=S)Nc4ccc(-c5c6ccc(=O)cc-6oc6cc(O)ccc56)c(C(=O)O)c4)cc3)n3nc(-c4ccco4)nc23)n1 [Compound 17, 5-(3-(2-(2-(2-(2-(4-(3-(2-(furan-2-yl)-8-methyl-8H-pyrazolo[4,3-e][1,2,4]triazolo[1,5-c]pyrimidin-5-yl)ureido)phenyl)acetamido)ethoxy)ethoxy)ethyl)thioureido)-2-(6-hydroxy-3-oxo-3H-xanthen-9-yl)benzoate] | >94 | >73 | 0.69 | 29 | 7.02 | 6.86
10 | C#CCCCC(=O)Nc1nc2nn(C)cc2c2nc(-c3ccco3)nn12 [Compound 20, N-(2-(furan-2-yl)-8-methyl-8H-pyrazolo[4,3-e][1,2,4]triazolo[1,5-c]pyrimidin-5-yl)hex-5-ynamide] | – | – | 48.4 | – | – | –
11 | C#CCCCCCC(=O)Nc1nc2nn(C)cc2c2nc(-c3ccco3)nn12 [Compound 22, N-(2-(furan-2-yl)-8-methyl-8H-pyrazolo[4,3-e][1,2,4]triazolo[1,5-c]pyrimidin-5-yl)oct-7-ynamide] | >20.7 | >781 | 37.6 | – | – | –

Second part, the compound after the results:

Row | hA1/hA2A (hA2AAR) | hA1/hA3 (hA3AR) | hA2A/hA3 (hA3AR) | inhibition at 10 µM (hA1AR) [%] | pKi (hA2AAR) | pKi (hA3AR) | Compound
12 | >22 | >133.6 | 6.1 | – | – | – | Cn1cc2c(nc(NC(=O)Nc3ccc(CC(=O)NCCOCCOCCNC(=O)OC(C)(C)C)cc3)n3nc(-c4ccco4)nc23)n1 [Compound 7, tert-Butyl (2-(2-(2-(2-(4-(3-(2-(furan-2-yl)-8-methyl-8H-pyrazolo[4,3-e][1,2,4]triazolo[1,5-c]pyrimidin-5-yl)ureido)phenyl)acetamido)ethoxy)ethoxy)ethyl)carbamate]
13 | >30.5 | >121.3 | 3.9 | – | – | – | Cn1cc2c(nc(NC(=O)Nc3ccc(CC(=O)NCCCOCCOCCOCCCNC(=O)OC(C)(C)C)cc3)n3nc(-c4ccco4)nc23)n1 [Compound 8, tert-Butyl (1-(4-(3-(2-(furan-2-yl)-8-methyl-8H-pyrazolo [4,3-e][1,2,4]triazolo[1,5-c]pyrimidin-5-yl)ureido)phenyl)-2-oxo-7,10,13-trioxa-3-azahexadecan-16-yl)carbamate]
14 | >57 | >1240 | 21.7 | – | – | – | Cn1cc2c(nc(NC(=O)Nc3ccc(CC(=O)NCCCN)cc3)n3nc(-c4ccco4)nc23)n1 [Compound 9, N-(3-aminopropyl)-2-(4-(3-(2-(furan-2-yl)-8-methyl-8H-pyrazolo[4,3-e][1,2,4]triazolo[1,5-c]pyrimidin-5-yl)ureido)phenyl) acetamide trifluoroacetate salt]
15 | >58 | >1666 | 28.6 | – | – | – | Cn1cc2c(nc(NC(=O)Nc3ccc(CC(=O)NCCCCN)cc3)n3nc(-c4ccco4)nc23)n1 [Compound 10, N-(4-aminobutyl)-2-(4-(3-(2-(furan-2-yl)-8-methyl-8H-pyrazolo[4,3-e][1,2,4]triazolo[1,5-c]pyrimidin-5-yl)ureido)phenyl) acetamide trifluoroacetate salt]
16 | >49 | >3759 | 76.3 | – | – | – | Cn1cc2c(nc(NC(=O)Nc3ccc(CC(=O)NCCCCCN)cc3)n3nc(-c4ccco4)nc23)n1 [Compound 11, N-(5-aminopentyl)-2-(4-(3-(2-(furan-2-yl)-8-methyl-8H-pyrazolo[4,3-e][1,2,4]triazolo[1,5-c]pyrimidin-5-yl)ureido)phenyl) acetamide trifluoroacetate salt]
17 | >129 | – | 0.82 | 28 | – | – | Cn1cc2c(nc(NC(=O)Nc3ccc(CC(=O)NCCCCNC(=S)Nc4ccc(-c5c6ccc(=O)cc-6oc6cc(O)ccc56)c(C(=O)O)c4)cc3)n3nc(-c4ccco4)nc23)n1 [Compound 15, 5-(3-(4-(2-(4-(3-(2-(furan-2-yl)-8-methyl-8H-pyrazolo[4,3-e][1,2,4]triazolo[1,5-c]pyrimidin-5-yl)ureido)phenyl)acetamido)butyl)thioureido)-2-(6-hydroxy-3-oxo-3H-xanthen-9-yl)benzoate]
18 | – | >909 | 16.5 | 55 | – | – | C#CCCC(=O)Nc1nc2nn(C)cc2c2nc(-c3ccco3)nn12 [Compound 19, N-(2-(furan-2-yl)-8-methyl-8H-pyrazolo[4,3-e][1,2,4]triazolo[1,5-c]pyrimidin-5-yl)pent-4-ynamide]
19 | 5.9 | 122 and 122.7 | 20.7 | – | – | – | C#CCCCCC(=O)Nc1nc2nn(C)cc2c2nc(-c3ccco3)nn12 [Compound 21, N-(2-(furan-2-yl)-8-methyl-8H-pyrazolo[4,3-e][1,2,4]triazolo[1,5-c]pyrimidin-5-yl)hept-6-ynamide]
